Data reported in PMC11533547 (Poultry Science, 2024).
No end group written: not given here.

Key:
chicken PD-1 protein = molecular target: T1, chicken PD-1 protein (Gallus gallus, UniProt A0A1L1RYS1); test: MST affinity of peptides for chicken PD-1 protein; type: binding
T1 sequence (A0A1L1RYS1 1-304): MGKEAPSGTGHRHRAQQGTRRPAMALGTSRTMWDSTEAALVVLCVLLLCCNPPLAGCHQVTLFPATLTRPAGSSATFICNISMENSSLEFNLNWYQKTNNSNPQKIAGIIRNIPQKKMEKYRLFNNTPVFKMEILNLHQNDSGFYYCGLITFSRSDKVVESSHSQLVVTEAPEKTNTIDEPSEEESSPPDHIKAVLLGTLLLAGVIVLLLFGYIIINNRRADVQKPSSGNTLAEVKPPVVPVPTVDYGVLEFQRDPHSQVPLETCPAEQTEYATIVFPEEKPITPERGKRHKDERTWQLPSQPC
In short: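 Chicken PD-1 protein labelled with a BLUE-NHS amine-reactive dye, then mixed in equal volumes with each peptide from a 2-fold dilution series in PBS (pH 7.4), 1800 to 0.054 nM. Incubated about 5 min, loaded into standard capillaries and read at once by microscale thermophoresis. Chicken PD-L1 protein (100 nM) as positive control. KD reported as the mean of 3 independent experiments.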

DT40 cells = test: MTT cell viability assay; type: cell-based, chicken; conditions: 10 to 500 nM peptide, 24 h, OD450

For DAGLYHCLIEYGGADYKTINLK [gDK2-3], the Kd (chicken PD-1 protein) was 9.73 nM and the “cell viability (cytotoxicity)” value (DT40 cells) was “no significant effect on cell viability”.
